The source made the active and inactive calls. The calls are words filed in the database; no cut-off is given here.
Assays:
MDA-MB-231 [1] = assay: Cytotoxicity against human MDA-MB-231 cells assessed as reduction in cell viability incubated for 48 hrs by MTT assay; format: functional, cell-based; conditions: MDA-MB-231, 48 h
Procedure, shortened: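 MTT assay in MDA-MB-231 cells grown in DMEM with 10% heat-inactivated FBS at 37 °C and 5% CO2. Cells were seeded at 8000 per well, left 24 h, then exposed for 48 h to 0–25 μM in DMEM with 2% FBS (final DMSO 0.1%). MTT (0.5 mg/mL) was added for 2 h, formazan was dissolved in DMSO and read at 570 nm. Runs were in triplicate and IC50 was derived from the curves.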

[2] = target: DAT (sodium-dependent dopamine transporter) (Homo sapiens, UniProt Q01959); assay: Inhibition of DAT (unknown origin) at 10 uM relative to control
Chain of DAT (sodium-dependent dopamine transporter) (Q01959 whole entry): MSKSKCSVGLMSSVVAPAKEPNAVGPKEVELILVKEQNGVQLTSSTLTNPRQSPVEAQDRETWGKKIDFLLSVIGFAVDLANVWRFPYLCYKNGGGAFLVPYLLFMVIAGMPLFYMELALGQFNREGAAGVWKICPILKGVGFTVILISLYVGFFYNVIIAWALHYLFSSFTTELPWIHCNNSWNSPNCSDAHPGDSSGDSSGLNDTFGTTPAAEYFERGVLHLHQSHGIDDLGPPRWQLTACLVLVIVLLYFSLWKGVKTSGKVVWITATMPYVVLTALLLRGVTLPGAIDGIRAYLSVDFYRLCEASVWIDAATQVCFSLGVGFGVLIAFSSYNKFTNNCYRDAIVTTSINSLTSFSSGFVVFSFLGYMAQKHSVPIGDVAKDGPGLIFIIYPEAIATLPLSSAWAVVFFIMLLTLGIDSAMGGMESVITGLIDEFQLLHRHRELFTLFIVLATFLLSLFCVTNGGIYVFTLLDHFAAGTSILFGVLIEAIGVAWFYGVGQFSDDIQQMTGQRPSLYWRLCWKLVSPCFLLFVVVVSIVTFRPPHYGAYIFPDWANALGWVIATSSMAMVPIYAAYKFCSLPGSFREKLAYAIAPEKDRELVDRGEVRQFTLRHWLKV
Procedure, shortened: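 Primary radioligand-binding screen by the NIMH Psychoactive Drug Screening Program. Each compound was tested at a final concentration of 10 μM in triplicate or quadruplicate, and % inhibition was recorded. Data are mean ± SEM of four independent experiments. Compounds reaching at least 50% antagonist activity went on to secondary dose-response assays.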

[3] = target: Sodium-dependent dopamine transporter (Homo sapiens, UniProt Q01959); assay: Inhibition of DAT (unknown origin)
Chain of Sodium-dependent dopamine transporter (Q01959 whole entry): as above

[4] = Metabolic stability in Sprague-Dawley rat liver microsomes assessed as parent compound remaining in presence of NADPH measured up to 60 mins by LC-MS/MS analysis; format: ADME, Microsome; conditions: 1 h
Procedure, shortened: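 Pooled male Sprague-Dawley rat liver microsomes (6.2% mixture in potassium phosphate buffer) were used with an NADPH regenerating system. Compound, diluted to 5 μM before mixing, was prewarmed 10 min at 37 °C, then incubated with microsomes at 37 °C with shaking. Samples taken at 0, 5, 15, 30 and 60 min were quenched in ice-cold acetonitrile and centrifuged. Analysis was by LC-MS/MS, giving % remaining versus T0 from peak area ratios. Three independent experiments in triplicate.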

MDA-MB-231 [5] = assay: Induction of apoptosis in human MDA-MB-231 cells assessed as fold increase in apoptotic index at 5 uM relative to control; format: functional
MDA-MB-231 [6] = assay: Induction of apoptosis in human MDA-MB-231 cells at 1 uM incubated for 48 hrs; format: functional, cell-based
[7] = target: Fibroblast growth factor receptor 1 (Homo sapiens) (UniProt P11362); assay: Inhibition of FGFR1 phosphorylation in human […] cells at 3 to 6 uM incubated for 48 hrs in presence of bFGF by immunoblotting analysis; format: cell-based; conditions: MDA-MB-231, dose 3-6 µM
Chain of Fibroblast growth factor receptor 1 (Homo sapiens) (P11362 22-822 limits assumed): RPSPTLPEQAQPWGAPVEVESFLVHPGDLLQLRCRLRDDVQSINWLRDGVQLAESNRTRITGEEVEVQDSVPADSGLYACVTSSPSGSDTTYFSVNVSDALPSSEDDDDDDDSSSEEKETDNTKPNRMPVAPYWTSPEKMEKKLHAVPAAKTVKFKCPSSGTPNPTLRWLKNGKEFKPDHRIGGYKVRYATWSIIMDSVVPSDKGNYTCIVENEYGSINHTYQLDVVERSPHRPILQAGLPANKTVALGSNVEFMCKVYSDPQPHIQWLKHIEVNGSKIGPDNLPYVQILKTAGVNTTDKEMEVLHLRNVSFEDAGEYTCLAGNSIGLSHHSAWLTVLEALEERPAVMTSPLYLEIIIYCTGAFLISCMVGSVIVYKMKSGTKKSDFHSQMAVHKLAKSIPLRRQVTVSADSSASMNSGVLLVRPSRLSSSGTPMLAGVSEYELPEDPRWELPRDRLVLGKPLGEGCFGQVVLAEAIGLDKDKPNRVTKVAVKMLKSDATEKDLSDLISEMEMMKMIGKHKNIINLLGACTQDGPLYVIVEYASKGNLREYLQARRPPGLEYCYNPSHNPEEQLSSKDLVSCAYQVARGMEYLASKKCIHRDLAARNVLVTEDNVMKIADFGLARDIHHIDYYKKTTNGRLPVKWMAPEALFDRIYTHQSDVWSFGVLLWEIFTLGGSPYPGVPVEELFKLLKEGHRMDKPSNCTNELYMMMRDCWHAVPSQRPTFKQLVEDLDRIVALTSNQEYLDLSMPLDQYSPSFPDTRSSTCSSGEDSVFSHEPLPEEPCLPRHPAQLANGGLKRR
Procedure, shortened: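 MDA-MB-231 cells treated 48 h with or without bFGF, lysed in RIPA buffer with protease and phosphatase inhibitors. Equal protein loads were run on SDS-PAGE and transferred to PVDF. Blots were probed with anti-pFGFR1 (1:1000), using β-tubulin (1:2000) as loading control. Bands were detected by HRP chemiluminescence and quantified by densitometry; n = 3.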

MDA-MB-231 [8] = assay: Effect on cell cycle in human MDA-MB-231 cells at 0 to 5 uM; format: functional, cell-based; conditions: dose 0-5 µM
MDA-MB-231 [9] = assay: Induction of apoptosis in human MDA-MB-231 cells assessed as caspase-3 cleavage; format: functional, cell-based
Procedure, shortened: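 MDA-MB-231 cells treated 48 h, lysed on ice in RIPA buffer with protease and phosphatase inhibitors, then centrifuged. Equal protein loads were run on SDS-PAGE and transferred to PVDF. Blots were probed for cleaved caspase-3 and total caspase-3 (1:1000), with β-tubulin (1:2000) as loading control. Detection used HRP chemiluminescence with goat anti-rabbit secondary, and bands were quantified by densitometry.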

MDA-MB-231 [10] = assay: Induction of apoptosis in human MDA-MB-231 cells incubated for 48 hrs; format: functional, cell-based

inhibition at 10 µM [2] [%]	Compound	IC50 (MDA-MB-231 [1]) [µM]	other results
	O=C(NCCCCC(c1ccc(F)cc1)c1ccc(F)cc1)Nc1ccc(C(F)(F)F)cc1	2.78	
	O=S(=O)(c1ccc(Cl)c(C(F)(F)F)c1)N1CCN(CCCCC(c2ccc(F)cc2)c2ccc(F)cc2)CC1	> 20	
	O=C(NCCCCC(c1ccc(F)cc1)c1ccc(F)cc1)Nc1ccc(Br)cc1I	> 20	
51	O=C(NCCCCC(c1ccc(F)cc1)c1ccc(F)cc1)c1ccc(Cl)c(C(F)(F)F)c1	11.7	Ki [3]: 0.603 µM
	O=C(NCCCCCc1ccc(F)cc1)Nc1ccc(Cl)c(C(F)(F)F)c1	5.44	
68	O=C(NCCCCN(c1ccc(F)cc1)c1ccc(F)cc1)Nc1ccc(Cl)cc1	> 20	Ki [3]: 0.405 µM
	O=C(NCCCCC(c1ccc(F)cc1)c1ccc(F)cc1)Nc1ccc([N+](=O)[O-])c(Cl)c1	3.47	
75	COc1ccc(C(CCCCNC(=O)Nc2ccc(Cl)c(C(F)(F)F)c2)c2ccc(OC)cc2)cc1	3.3	Ki [3]: 0.04 µM
49	O=C(Nc1ccc(Cl)c(C(F)(F)F)c1)OCCCCC(c1ccc(F)cc1)c1ccc(F)cc1	4.58	
	Fc1ccc(C(CCCCOC2COC(c3ccccc3)OC2)c2ccc(F)cc2)cc1 (configuration not stated)	> 20	
	Nc1ccc(C(CCCCNC(=O)Nc2ccc(Cl)c(C(F)(F)F)c2)c2ccc(N)cc2)cc1	12.2	
33	O=C(CCCCC(c1ccc(F)cc1)c1ccc(F)cc1)Nc1ccc(Cl)c(C(F)(F)F)c1	11.4	
90	O=C(NCCCCC(c1ccc(F)cc1)c1ccc(F)cc1)Nc1ccc(Cl)c(C(F)(F)F)c1	3.15	Ki [3]: 0.0065 µM; Stabilty [4]: Stable
76	CC(=O)Nc1cc(NC(=O)NCCCCC(c2ccc(F)cc2)c2ccc(F)cc2)ccc1Cl	9.12	Ki [3]: 0.609 µM
	O=C(NCCCCN(c1ccc(F)cc1)c1ccc(F)cc1)Nc1ccc(I)cc1	> 20	
86	O=C(NCCCC(c1ccc(F)cc1)c1ccc(F)cc1)Nc1ccc(Cl)c(C(F)(F)F)c1	3.5	Ki [3]: 0.141 µM
64	COc1ccc(C(CCCCNC(=O)Nc2ccc(Cl)c([N+](=O)[O-])c2)c2ccc(OC)cc2)cc1	3.99	Ki [3]: 0.144 µM
	Nc1cc(NC(=O)NCCCCC(c2ccc(F)cc2)c2ccc(F)cc2)ccc1Cl	9.24	
	O=C(Nc1ccc(Cl)c(C(F)(F)F)c1)N1CCC(=C(c2ccc(F)cc2)c2ccc(F)cc2)CC1	5.65	
	Fc1ccc(C(CCCCN(c2ccc(F)cc2)c2ccc(F)cc2)c2ccc(F)cc2)cc1	> 20	
	O=C(NCCCCC(c1ccc(F)cc1)c1ccc(F)cc1)Nc1ccc([N+](=O)[O-])c(C(F)(F)F)c1	4.55	fold change (FC) (MDA-MB-231 [5]): 10.6; Activity (MDA-MB-231 [6]): Active; inhibition [7]: Active; Activity (MDA-MB-231 [8]): inactive; Activity (MDA-MB-231 [9]): Active; Activity (MDA-MB-231 [10]): Dose-dependent effect; Stabilty [4]: Stable
	Cc1cccc(NC(=O)NCCCCC(c2ccc(F)cc2)c2ccc(F)cc2)c1	> 20	
	O=C(NCCCCC(c1ccccc1)c1ccccc1)Nc1ccc(Cl)c(C(F)(F)F)c1	5.72	
	O=C(NCCCCC(c1ccc(OC(F)(F)F)cc1)c1ccc(OC(F)(F)F)cc1)Nc1ccc(Cl)c(C(F)(F)F)c1	1.69	
	OC1(c2ccc(Cl)c(C(F)(F)F)c2)CCN(CCCC(c2ccc(F)cc2)c2ccc(F)cc2)CC1 [PENFLURIDOL]	2.3	
	O=C(NCCCCC(c1ccc(F)cc1)c1ccc(F)cc1)Nc1ccc([N+](=O)[O-])cc1	6.47	
	Cc1ccc(NC(=O)NCCCCC(c2ccc(F)cc2)c2ccc(F)cc2)cc1	> 20	

inhibition at 10 µM [2] [%]	Compound	IC50 (MDA-MB-231 [1]) [µM]	other results
52	O=C(Nc1ccc(Cl)c(C(F)(F)F)c1)N1CCC(C(c2ccc(F)cc2)c2ccc(F)cc2)CC1	11.4	Ki [3]: 1.59 µM
	O=C(OCCCC(c1ccc(F)cc1)c1ccc(F)cc1)c1cc(Cl)c(OCc2ccccc2)c(Cl)c1	> 20	
38	Cc1ccc(C(CCCCNC(=O)Nc2ccc(Cl)c(C(F)(F)F)c2)c2ccc(C)cc2)cc1	2.51	
	O=C(NCCCCN(c1ccc(F)cc1)c1ccc(F)cc1)Nc1ccc(Br)cc1I	> 20	
	Fc1ccc(C(CCCCNC(=S)Nc2ccc(Cl)c(C(F)(F)F)c2)c2ccc(F)cc2)cc1	3.66	
79	Cc1ccc(NC(=O)NCCCCC(c2ccc(F)cc2)c2ccc(F)cc2)cc1C	> 20	Ki [3]: 0.08 µM
	O=C(NCCCCC(c1ccc(F)cc1)c1ccc(F)cc1)Nc1cccc(C(F)(F)F)c1	3.38	
	O=C(NCCCCC(c1ccc(F)cc1)c1ccc(F)cc1)Nc1cccc(Cl)c1	5.07	
	Cc1ccc(NC(=O)NCCCCN(c2ccc(F)cc2)c2ccc(F)cc2)cc1C	> 20	
	CC(=O)Nc1ccc(NC(=O)NCCCCC(c2ccc(F)cc2)c2ccc(F)cc2)cc1	> 20	
	O=C(NCCCCC(c1ccc(F)cc1)c1ccc(F)cc1)Nc1ccc(C(=O)O)c(C(F)(F)F)c1	> 20	
77	O=C(NCCCCCC(c1ccc(F)cc1)c1ccc(F)cc1)Nc1ccc(Cl)c(C(F)(F)F)c1	2.57	Ki [3]: 0.399 µM
	COC(=O)c1ccc(NC(=O)NCCCCC(c2ccc(F)cc2)c2ccc(F)cc2)cc1C(F)(F)F	4.43	
73	CN(CCCCC(c1ccc(F)cc1)c1ccc(F)cc1)C(=O)Nc1ccc(Cl)c(C(F)(F)F)c1	6.02	Ki [3]: 0.998 µM
59	Cc1ccc(C(CCCCNC(=O)Nc2ccc(Cl)cc2)c2ccc(C)cc2)cc1	17.9	Ki [3]: 0.535 µM
	Fc1ccc(C(CCCCOCc2ccc(Oc3ccc(Cl)cc3)cc2)c2ccc(F)cc2)cc1	> 20	
24	O=C(Nc1ccc(Cl)c(C(F)(F)F)c1)N1CCC(CC(c2ccc(F)cc2)c2ccc(F)cc2)CC1	4.84	
	O=C(NCCCCC(c1ccc([N+](=O)[O-])cc1)c1ccc([N+](=O)[O-])cc1)Nc1ccc(Cl)c(C(F)(F)F)c1	1.23	
58	Cc1cc(Cl)ccc1NC(=O)NCCCCC(c1ccc(F)cc1)c1ccc(F)cc1	> 20	Ki [3]: 0.118 µM
26	CN(CCCCC(c1ccc(F)cc1)c1ccc(F)cc1)C(=O)N(C)c1ccc(Cl)c(C(F)(F)F)c1	> 20	
	Nc1ccc(NC(=O)NCCCCC(c2ccc(F)cc2)c2ccc(F)cc2)cc1	> 20	
	O=C(NCCCCC(c1ccc(F)cc1)c1ccc(F)cc1)Nc1cccc([N+](=O)[O-])c1	3.79	
	CC(=O)Nc1ccc(C(CCCCNC(=O)Nc2ccc(Cl)c(C(F)(F)F)c2)c2ccc(NC(C)=O)cc2)cc1	> 20	
	O=C(NCCCCC(c1ccc(F)cc1)c1ccc(F)cc1)Nc1ccc(Cl)c([N+](=O)[O-])c1	4.06	
24	O=C(NCCCCC(c1ccc(F)cc1)c1ccc(F)cc1)Nc1ccc(I)cc1	11.8	
85	O=C(NCCCCN(c1ccc(F)cc1)c1ccc(F)cc1)Nc1ccc(Cl)c(C(F)(F)F)c1	5.04	Ki [3]: 0.043 µM
20	O=C(NCCCCC(c1ccc(F)cc1)c1ccc(F)cc1)Nc1ccc(Cl)cc1C(F)(F)F	> 20	

Reference: ChEMBL document CHEMBL4732053, “Design, synthesis and structure-activity relationship study of novel urea compounds as FGFR1 inhibitors to treat metastatic triple-negative breast cancer” (Eur J Med Chem, 2021)
